Experimental findings from ChEMBL document CHEMBL1126842, “Inhibition of herpes simplex virus type 1 ribonucleotide reductase by substituted tetrapeptide derivatives” (J Med Chem, 1993) are described below.

Where a SMILES comes first, the peptide text is derived from it. [ ]: non-standard residue; d: D form. The star is where a group is joined. ξ: configuration not given here. Asp(3,3-Me2) = CC(C)(C(=O)O)[C@H](N)C(=O)O; Cyclohexanecarbonyl = O=C(C1CCCCC1)*; Butanoyl(2-Et) = CCC(CC)C(=O)*; Thr(3ξ) = CC(O)[C@H](N)C(=O)O; Tle = CC(C)(C)[C@H](N)C(=O)O; Leu(ol) = CC(C)C[C@H](N)CO; Isovaleryl = CC(C)CC(=O)*; Isobutyryl = CC(C)C(=O)*; Piperidide = C1CCN(*)CC1; Pyrrolidide = C1CCN(*)C1; X1 = CC(C)C(C(=O)*)C(C)C; Bn = c1ccc(C*)cc1

Test system in the first test: not listed separately
Kind of test: Inhibition of Herpes simplex virus type 1 ribonucleotide reductase. It counts as functional, Human alphaherpesvirus 1. In short, it runs like this:
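IC50 taken as the mean of at least three separate determinations, with standard deviation from the mean reported; one entry came from a single determination.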
Regarding `CCC(CC)C(=O)N[C@H](C(=O)N[C@@H](CC(=O)N1CCCC1)C(=O)N[C@@H](CC(=O)O)C(=O)NCCC(C)(C)C)C(C)(C)C`, the 50% inhibitory concentration (IC50) worked out at 19 µM. The compound `CCC(CC)C(=O)N[C@H](C(=O)N[C@@H](CC(=O)N1CCCC1)C(=O)N[C@@H](CC(=O)O)C(=O)NC(CO)CO)C(C)(C)C` had an IC50 above 1000 µM. The same measure, in the same setting: under `CCC(CC)C(=O)N[C@H](C(=O)N[C@@H](CCC1CCCC1)C(=O)N[C@@H](CC(=O)O)C(=O)N[C@@H](CC(C)C)C(=O)O)C(C)(C)C` stands 64 µM; under `CCC(CC)C(=O)N[C@H](C(=O)N[C@@H](CC(=O)N1CCCC1)C(=O)N[C@@H](CC(=O)O)C(=O)N[C@H](CO)CC(C)(C)C)C(C)(C)C`, 1.9 µM; under `CCC(CC)C(=O)N[C@H](C(=O)N[C@@H](CC(=O)N1CCCC1)C(=O)N[C@@H](CC(=O)O)C(=O)N[C@H](CO)CC1CCCCC1)C(C)(C)C`, 8.1 µM. As to `CCC(CC)C(=O)N[C@H](C(=O)N[C@@H](CC(=O)C1CCCC1)C(=O)N[C@@H](CC(=O)O)C(=O)N[C@@H](CC(C)C)C(=O)O)C(C)(C)C`, the concentration for half-maximal inhibition (IC50) was 1.3 µM. The compound `CC(C)C[C@H](NC(=O)[C@H](CC(=O)O)NC(=O)[C@H](CC(N)=O)NC(=O)[C@@H](NC(=O)[C@@H](NC(=O)[C@H](C)NC(=O)CNC(=O)[C@H](C)NC(=O)[C@@H](N)Cc1ccc(O)cc1)C(C)C)C(C)C)C(=O)O` yielded an IC50 of 38 µM. `CC[C@H](C)[C@H](NC(C)=O)C(=O)N[C@@H](CC(=O)N1CCCC1)C(=O)N[C@@H](CC(=O)O)C(=O)N[C@@H](CC(C)C)C(=O)O` (Ac-ID(Pyrrolidide)DL-OH): the 50% inhibitory concentration (IC50) was above 1000 µM. Regarding `CC[C@H](C)[C@H](NC(=O)C1CCCCC1)C(=O)N[C@@H](CC(=O)N1CCCC1)C(=O)N[C@@H](CC(=O)O)C(=O)N[C@@H](CC(C)C)C(=O)O` (Cyclohexanecarbonyl-ID(Pyrrolidide)DL-OH), the half-maximal inhibitory concentration (IC50) is 1.5 µM. `CC[C@H](C)[C@H](NC(=O)[C@@H](N)C(C)C)C(=O)N[C@@H](CC(=O)N1CCCC1)C(=O)N[C@@H](CC(=O)O)C(=O)N[C@@H](CC(C)C)C(=O)O` (H-VID(Pyrrolidide)DL-OH) had an IC50 of 13 µM.

Take `CC(C)C[C@H](NC(=O)[C@H](CC(=O)O)NC(=O)[C@H](CC(N)=O)NC(=O)[C@@H](N)C(C)C)C(=O)O` (H-VNDL-OH): the IC50 was above 2000 µM.

`CC[C@H](C)[C@H](NC(=O)C(C)C)C(=O)N[C@@H](CC(=O)N1CCCC1)C(=O)N[C@@H](CC(=O)O)C(=O)N[C@@H](CC(C)C)C(=O)O` (Isobutyryl-ID(Pyrrolidide)DL-OH) showed a half-inhibitory concentration (IC50) of 10 µM. On the same count and under the same terms, as for `CC[C@H](C)[C@H](NC(=O)CC(C)C)C(=O)N[C@@H](CC(=O)N1CCCC1)C(=O)N[C@@H](CC(=O)O)C(=O)N[C@@H](CC(C)C)C(=O)O` (Isovaleryl-ID(Pyrrolidide)DL-OH), the figure is 3 µM; as for `CC[C@H](C)[C@H](NC(=O)C(C(C)C)C(C)C)C(=O)N[C@@H](CC(=O)N1CCCC1)C(=O)N[C@@H](CC(=O)O)C(=O)N[C@@H](CC(C)C)C(=O)O` (X1-ID(Pyrrolidide)DL-OH), 2 µM.

`CCC(CC)C(=O)N[C@@H](C)C(=O)N[C@@H](CC(=O)N1CCCC1)C(=O)N[C@@H](CC(=O)O)C(=O)N[C@@H](CC(C)C)C(=O)O` ({Butanoyl(2-Et)}-AD(Pyrrolidide)DL-OH): the IC50 was 11 µM. As for `CCC(CC)C(=O)N[C@@H](CC(=O)O)C(=O)N[C@@H](CC(=O)N1CCCC1)C(=O)N[C@@H](CC(=O)O)C(=O)N[C@@H](CC(C)C)C(=O)O` ({Butanoyl(2-Et)}-DD(Pyrrolidide)DL-OH), the 50% inhibitory concentration (IC50) is 6.1 µM. As for `CCC(CC)C(=O)NCC(=O)N[C@@H](CC(=O)N1CCCC1)C(=O)N[C@@H](CC(=O)O)C(=O)N[C@@H](CC(C)C)C(=O)O` ({Butanoyl(2-Et)}-GD(Pyrrolidide)DL-OH), the half-inhibitory concentration (IC50) stood at 77 µM. Still for that read-out and setting: as for `CCC(CC)C(=O)N[C@H](C(=O)N[C@@H](CC(=O)N1CCCC1)C(=O)N[C@@H](CC(=O)O)C(=O)N[C@@H](CC(C)C)C(=O)O)[C@@H](C)CC` ({Butanoyl(2-Et)}-ID(Pyrrolidide)DL-OH), the figure is 1.5 µM; as for `CCC(CC)C(=O)N[C@@H](CCCCN)C(=O)N[C@@H](CC(=O)N1CCCC1)C(=O)N[C@@H](CC(=O)O)C(=O)N[C@@H](CC(C)C)C(=O)O` ({Butanoyl(2-Et)}-KD(Pyrrolidide)DL-OH), 14 µM. With `CCC(CC)C(=O)N[C@H](C(=O)N[C@@H](CC(=O)N1CCCC1)C(=O)N[C@@H](CC(=O)O)C(=O)N[C@@H](CC(C)C)C(=O)O)[C@@H](C)O` ({Butanoyl(2-Et)}-TD(Pyrrolidide)DL-OH), the half-maximal inhibitory concentration (IC50) came out at 4.4 µM.

Compound `CCC(CC)C(=O)N[C@H](C(=O)N[C@@H](CC(=O)N1CCCC1)C(=O)N[C@@H](CC(=O)O)C(=O)N[C@@H](CC(C)C)C(=O)O)C(C)OCc1ccccc1` (stereo partly drawn) ({Butanoyl(2-Et)}-[Thr(3ξ)](Bn)D(Pyrrolidide)DL-OH) registered an IC50 of 3.1 µM. `CCNC(=O)C[C@H](NC(=O)[C@@H](NC(=O)C(CC)CC)C(C)(C)C)C(=O)N[C@@H](CC(=O)O)C(=O)N[C@@H](CC(C)C)C(=O)O` ({Butanoyl(2-Et)}-[Tle]D(NHEt)DL-OH) registered a concentration for half-maximal inhibition (IC50) of 6.9 µM. Same read-out and setting: as for `CCOC(=O)C[C@H](NC(=O)[C@@H](NC(=O)C(CC)CC)C(C)(C)C)C(=O)N[C@@H](CC(=O)O)C(=O)N[C@@H](CC(C)C)C(=O)O` ({Butanoyl(2-Et)}-[Tle]D(OEt)DL-OH), the figure is 4.7 µM. On to `CCC(CC)C(=O)N[C@H](C(=O)N[C@@H](CC(=O)N1CCCCC1)C(=O)N[C@@H](CC(=O)O)C(=O)N[C@@H](CC(C)C)C(=O)O)C(C)(C)C` ({Butanoyl(2-Et)}-[Tle]D(Piperidide)DL-OH), for which the concentration for half-maximal inhibition (IC50) worked out at 1.3 µM.

As to `CCC(CC)C(=O)N[C@H](C(=O)N[C@@H](CC(=O)N1CCCC1)C(=O)N[C@@H](C)C(=O)N[C@@H](CC(C)C)C(=O)O)C(C)(C)C` ({Butanoyl(2-Et)}-[Tle]D(Pyrrolidide)AL-OH), the IC50 was above 1000 µM.

`CCC(CC)C(=O)N[C@H](C(=O)N[C@@H](CC(=O)N1CCCC1)C(=O)N[C@@H](CC(=O)O)C(=O)N[C@@H](C)C(=O)O)C(C)(C)C` ({Butanoyl(2-Et)}-[Tle]D(Pyrrolidide)DA-OH) registered an IC50 above 1000 µM. Still for that read-out and setting: under `CCC(CC)C(=O)N[C@H](C(=O)N[C@@H](CC(=O)N1CCCC1)C(=O)N[C@@H](CC(=O)O)C(=O)N[C@@H](CC(C)C)C(=O)O)C(C)(C)C` ({Butanoyl(2-Et)}-[Tle]D(Pyrrolidide)DL-OH) stands 0.6 µM; under `CCC(CC)C(=O)N[C@H](C(=O)N[C@@H](CC(=O)N1CCCC1)C(=O)N[C@@H](CC(=O)O)C(=O)N[C@H](CO)CC(C)C)C(C)(C)C` ({Butanoyl(2-Et)}-[Tle]D(Pyrrolidide)D[Leu(ol)]), 5.6 µM; under `CCC(CC)C(=O)N[C@H](C(=O)N[C@@H](CC(=O)N1CCCC1)C(=O)N[C@@H](CCC(=O)O)C(=O)N[C@@H](CC(C)C)C(=O)O)C(C)(C)C` ({Butanoyl(2-Et)}-[Tle]D(Pyrrolidide)EL-OH), above 1000 µM. `CCC(CC)C(=O)N[C@H](C(=O)N[C@@H](CC(=O)N1CCCC1)C(=O)N[C@H](C(=O)N[C@@H](CC(C)C)C(=O)O)C(C)(C)C(=O)O)C(C)(C)C` ({Butanoyl(2-Et)}-[Tle]D(Pyrrolidide)[Asp(3,3-Me2)]L-OH) had a half-maximal inhibitory concentration (IC50) of 0.18 µM. Compound `CCC(CC)C(=O)N[C@H](C(=O)N[C@@H](CCC(=O)N1CCCC1)C(=O)N[C@@H](CC(=O)O)C(=O)N[C@@H](CC(C)C)C(=O)O)C(C)(C)C` ({Butanoyl(2-Et)}-[Tle]E(Pyrrolidide)DL-OH) displayed an IC50 above 1000 µM. `CCC(CC)C(=O)N[C@H](C(=O)N[C@@H](CC(N)=O)C(=O)N[C@@H](CC(=O)O)C(=O)N[C@@H](CC(C)C)C(=O)O)C(C)(C)C` ({Butanoyl(2-Et)}-[Tle]NDL-OH): the IC50 came out at 100 µM. The same measure, in the same setting: under H-AGAVVNDL-OH stands 280 µM; under H-AVVNDL-OH, 190 µM.

In the case of H-GAVVNDL-OH, the IC50 came out at 220 µM.

As to H-YAGAVVND-OH, the IC50 was above 2000 µM.

A further test addresses T1, Ribonucleoside-diphosphate reductase large subunit (Homo sapiens, UniProt P23921).
T1 sequence (P23921 whole entry): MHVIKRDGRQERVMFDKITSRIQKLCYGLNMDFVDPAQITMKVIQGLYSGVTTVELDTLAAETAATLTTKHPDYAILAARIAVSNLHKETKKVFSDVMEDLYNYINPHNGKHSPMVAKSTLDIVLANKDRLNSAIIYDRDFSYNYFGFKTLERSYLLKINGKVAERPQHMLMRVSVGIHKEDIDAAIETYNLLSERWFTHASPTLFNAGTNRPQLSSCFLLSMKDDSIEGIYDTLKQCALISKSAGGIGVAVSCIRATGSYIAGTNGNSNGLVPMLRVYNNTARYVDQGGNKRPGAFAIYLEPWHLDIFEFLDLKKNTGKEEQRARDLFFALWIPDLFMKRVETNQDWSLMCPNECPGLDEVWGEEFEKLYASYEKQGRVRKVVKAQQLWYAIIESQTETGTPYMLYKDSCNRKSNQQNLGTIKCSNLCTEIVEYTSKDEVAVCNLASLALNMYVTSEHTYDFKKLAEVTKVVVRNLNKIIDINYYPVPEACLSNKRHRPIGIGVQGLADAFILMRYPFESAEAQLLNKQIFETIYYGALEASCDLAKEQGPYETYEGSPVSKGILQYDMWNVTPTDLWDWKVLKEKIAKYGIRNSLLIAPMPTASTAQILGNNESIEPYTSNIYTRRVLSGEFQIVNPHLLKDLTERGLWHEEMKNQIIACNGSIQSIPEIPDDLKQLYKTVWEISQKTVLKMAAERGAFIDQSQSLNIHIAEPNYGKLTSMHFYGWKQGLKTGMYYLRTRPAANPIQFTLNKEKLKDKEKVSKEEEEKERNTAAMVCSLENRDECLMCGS
Kind of test: Tested for inhibition of human ribonucleotide reductase.
Compound `CCC(CC)C(=O)N[C@H](C(=O)N[C@@H](CC(=O)N1CCCC1)C(=O)N[C@@H](CC(=O)O)C(=O)N[C@@H](CC(C)C)C(=O)O)[C@@H](C)CC` ({Butanoyl(2-Et)}-ID(Pyrrolidide)DL-OH) yielded a half-inhibitory concentration (IC50) above 1000 µM. The same measure, in the same setting: as for `CCC(CC)C(=O)N[C@H](C(=O)N[C@@H](CC(=O)N1CCCC1)C(=O)N[C@@H](CC(=O)O)C(=O)N[C@@H](CC(C)C)C(=O)O)C(C)(C)C` ({Butanoyl(2-Et)}-[Tle]D(Pyrrolidide)DL-OH), the figure is above 1000 µM.
